The list is not random: actives were taken first. Their share in the collection is about 5.9%.
T cruzi growth-1: blocks T. cruzi growth in NIH3T3 culture; AID 624255; 5.9% of 77,000 active; inhibition, % at 8.34 µM; T. cruzi beta-gal in NIH3T3, GalScreen luminescence, 90 h;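 active = mean inhibition above about 93%, with at least 55% of replicates each passing it, limit read from the data, passing the limit was not always enough; inconclusive = only one of those two conditions holds; inactive = neither condition holds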
Pf Dd2 growth: blocks growth of Plasmodium falciparum Dd2 parasites. P. falciparum Dd2 growth, SYBR Green, 72 h; hits give low values. activity change, % at 10 µM. 2.3% of 94,000 active. AID 1159554; in the data active = activity change below about -80%; inconclusive = no clear call, values can overlap the other calls
IDH1 mut inh: IDH1 R132H (human) inhibition; O75874; IDH1 R132H reductase, diaphorase/resazurin fluorescence, 60 min; inhibition, % at 10 µM; 0.18% of 70,000 active; in the data active = inhibition above about 34%; inconclusive = no clear call, values can overlap the other calls; inactive = below about 11%
Target sequence (O75874 whole entry R132H): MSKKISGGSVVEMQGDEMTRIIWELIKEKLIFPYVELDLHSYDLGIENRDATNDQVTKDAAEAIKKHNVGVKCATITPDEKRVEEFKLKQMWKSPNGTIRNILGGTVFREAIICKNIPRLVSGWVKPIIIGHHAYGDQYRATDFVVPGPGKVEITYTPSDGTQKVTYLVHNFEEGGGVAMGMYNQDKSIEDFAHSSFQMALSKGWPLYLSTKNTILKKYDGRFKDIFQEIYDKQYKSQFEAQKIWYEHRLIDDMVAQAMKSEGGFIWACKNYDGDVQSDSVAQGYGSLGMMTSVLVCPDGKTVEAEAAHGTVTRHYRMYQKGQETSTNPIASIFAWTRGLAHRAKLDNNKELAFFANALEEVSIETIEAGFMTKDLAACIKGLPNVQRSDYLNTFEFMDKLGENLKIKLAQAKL
KDM4C inh: inhibitors of human demethylase GASC-1 KDM4C; inhibition, % at 12.5 µM; Q9H3R0; 0.15% of 96,000 active; GST-KDM4C 2-372, H3K9me3 peptide, LANCE TR-FRET;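 active = mean replicate inhibition above about 25%, with at least 55% of replicates also reaching it, limit read from the data, passing the limit was not always enough; inconclusive = only one of those two conditions met; inactive = neither condition met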
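material = GST-tagged GASC-1 (JMJD2C) catalytic fragment, aa 2-372 | amount = enzyme final amount 10 nM | medium = HEPES buffer, pH 7.5, plus ascorbate | also added = H3K9me3 peptide substrate, Fe(II), 2-oxoglutarate | dosing = single dose | times = 30 min demethylation and 1 h detection at room temperature | detection = LANCE TR-FRET | read-out basis = Fall in 671/618 emission ratio as inhibition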
T cruzi growth-2: inhibitors of T. cruzi proliferation; shares compounds with T cruzi growth-1; T. cruzi beta-gal in NIH3T3, GalScreen luminescence, 90 h; inhibition, % at 8.35 µM; 72% of 5,600 active;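 active = mean replicate inhibition above about 95% and at least 55% of replicates individually reaching it, limit read from the data; inconclusive = only one of the two criteria is met; inactive = neither criterion is met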
T cruzi growth-3: blocks T. cruzi growth in NIH3T3 host cells. 21% of 5,600 active. inhibition, % at 2.09 µM. T. cruzi beta-gal in NIH3T3, GalScreen luminescence, 90 h. shares compounds with T cruzi growth-1;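 active = mean inhibition above about 95%, with at least 55% of replicates also reaching it, limit read from the data; inconclusive = meets just one of the two conditions; inactive = meets neither condition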
3T3 cytotox: kills mouse NIH/3T3 fibroblasts | shares compounds with T cruzi growth-1 | NIH/3T3 viability, CellTiter-Glo ATP luminescence, 90 h | cytotoxicity (signal decrease), % at 8.35 µM | 14% of 5,600 active | AID 651742;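 active = mean signal decrease across replicates above about 35% based on untreated-well scatter, with enough replicates individually passing, limit read from the data; inconclusive = no rule stated though some were filed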
3T3 cytotox 2: cytotoxicity in mouse NIH/3T3 fibroblasts. shares compounds with T cruzi growth-1. NIH/3T3 viability, CellTiter-Glo ATP luminescence, 90 h. inhibition, % at 24.9 µM. 56% of 5,600 active. AID 651744;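 active = mean loss of cell viability signal at or above a set limit, and enough replicates individually reaching it; inconclusive = meets only the mean limit or only the replicate share; inactive = meets neither condition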
Numbers stand for hits; 0 = inactive; ? = inconclusive; - = not tested or not shown.

SMILES | T cruzi growth-1 | Pf Dd2 growth | IDH1 mut inh | KDM4C inh | T cruzi growth-2 | T cruzi growth-3 | 3T3 cytotox | 3T3 cytotox 2
Cc1nn(CC(O)COc2ccc3ccccc3c2)c(C)c1Br (stereo not drawn) | - | - | 0 | - | - | - | - | -
CN(C)C(=O)c1ccc(-c2ccc(C3[C@@H]4CN(Cc5cccnc5)C[C@H]3N4)cc2)cc1 (stereo partly drawn) | - | 0 | - | 0 | - | - | - | -
COc1ccc(NC(=O)N(C)C[C@@H]2Oc3ncc(C#Cc4ccc(C(F)(F)F)cc4)cc3C(=O)N([C@H](C)CO)C[C@@H]2C)cc1 | 108.1 | 0 | 0 | 0 | 101.5 | ? | 0 | 104.2
O=C(Nc1cc(F)ccc1F)N1CCCCN2[C@@H](CO)[C@@H](c3ccc(-c4cncnc4)cc3)[C@@H]2C1 | 108 | 0 | - | 0 | 0 | 0 | 0 | 0
C[C@H](CO)N1C[C@H](C)[C@@H](CN(C)C(=O)C2CCC2)Oc2cc(C#CC3CC3)ccc2S1(=O)=O | 0 | 0 | 0 | 0 | - | - | - | -
COc1ccc2c3c([nH]c2c1)[C@@H](CO)N(Cc1nccs1)CC31CN(Cc2nccs2)C1 | - | 0 | - | 0 | - | - | - | -
CC(C)C#Cc1ccc2c(c1)O[C@@H](CN(C)Cc1ccncc1)[C@@H](C)CN([C@H](C)CO)S2(=O)=O | 107 | 0 | 0 | 0 | 0 | 0 | 0 | ?
C[C@H](CO)N1C[C@H](C)[C@H](CN(C)C(=O)Nc2cccc3ccccc23)Oc2ncc(-c3cc4ccccc4o3)cc2C1=O | ? | 0 | 0 | 0 | 102.2 | 0 | 45.3 | 101.9
CCC(Sc1nnnn1C)C(=O)Nc1cccc([N+](=O)[O-])c1 (stereo not drawn) | - | - | 0 | - | - | - | - | -
CN1c2ccc(-c3ccccc3)cc2[C@@H]2[C@@H](CCN2C(=O)c2ccccn2)[C@H]1CO | 105 | 0 | - | 0 | 102 | 0 | 0 | 0
Nc1ncnc2c1c1nc3ccccc3nc1n2CCc1ccccc1 | - | - | 0 | - | - | - | - | -
O=C(Cc1ccccn1)N[C@H]1CC[C@@H](CCNS(=O)(=O)c2cccc(F)c2)O[C@@H]1CO | 101 | 0 | 0 | 0 | 0 | 0 | 0 | 0
O=S(=O)(c1ccc(F)cc1)N1CCCCN2[C@@H](CO)[C@H](c3ccc(-c4ccccc4F)cc3)[C@@H]2C1 | 106.3 | 0 | - | - | 0 | 0 | 77.5 | 100.4
O=C(Nc1cc(Cl)cc(Cl)c1)N[C@H]1CC[C@@H](CCNS(=O)(=O)c2cccc(F)c2)O[C@@H]1CO | ? | 0 | 0 | 0 | 100 | 0 | 40 | 81
COCC(=O)N1CCCCN2[C@H](CO)[C@@H](c3ccc(C#Cc4ccc(OC)cc4)cc3)[C@H]2C1 | 0 | 0 | - | 0 | - | - | - | -
COc1ccc(NC(=O)Nc2ccc3c(c2)C(=O)N([C@@H](C)CO)C[C@H](C)[C@@H](CN(C)S(=O)(=O)c2ccc(C)cc2)OCCCC[C@H](C)O3)cc1 | 102 | 0 | 0 | 0 | 105 | 0 | 0 | 0
COc1ccc(CN(C)C[C@H]2OCCCC[C@H](C)Oc3ccc(NC(=O)C4CCCCC4)cc3C(=O)N([C@@H](C)CO)C[C@@H]2C)cc1 | 104.4 | 0 | 0 | 0 | 106.7 | 0 | 0 | 68.6
C[C@H]1CN([C@@H](C)CO)S(=O)(=O)c2ccc(C#CC3CC3)cc2O[C@@H]1CN(C)C(=O)C1CCCCC1 | 111 | 0 | - | 0 | 106 | 0 | 0 | 45
C[C@H](CO)N1C[C@H](C)[C@@H](CN(C)Cc2ccc(Oc3ccccc3)cc2)Oc2ccc(NC(=O)Nc3ccc4c(c3)OCO4)cc2C1=O | ? | 0 | - | 0 | 111 | 0 | 0 | 0
CC(C)(C)OC(=O)N1CCC[C@H]1/C=N/NC(=O)c1ccc(C(=O)NO)cc1 | - | - | 0 | - | - | - | - | -
C[C@H](CO)N1C[C@H](C)[C@@H](CN(C)Cc2ccc(C(=O)Nc3ccccc3N)cc2)Oc2c(NC(=O)c3ccncc3)cccc2C1=O | ? | 0 | - | 0 | 102 | 0 | 0 | 25
Cc1ccc(S(=O)(=O)N(C)C[C@H]2OCCCC[C@@H](C)Oc3ccc(NS(=O)(=O)c4ccccc4)cc3C(=O)N([C@H](C)CO)C[C@H]2C)cc1 | ? | -82.5 | - | 0 | 101.0 | 0 | 0 | 0
CC(C)C#Cc1ccc2c(c1)O[C@@H](CN(C)C(=O)c1cccnc1)[C@H](C)CN([C@@H](C)CO)S2(=O)=O | 103 | 0 | 81 | 52 | 0 | 0 | 0 | 39
COc1ccccc1CCNC(=O)c1c(-c2c(F)cccc2Cl)noc1C | - | - | 0 | - | - | - | - | -

High-throughput results deposited in PubChem BioAssay by Broad Institute.
